# Reference: the RNAGym collection of RNA variant scans (doi:10.1038/s41586-018-0170-7)
# B1: tRNA (parent)
# chain: GUUCCGUUGGCGUAAUGGUAACGCGUCUCCCUCCUAAGGAGAAGACUGCGGGUUCGAGUCCCGUACGGAACG
# Variants of: B1
# Test: yeast fitness, log relative to wild type (ln ratio); higher = fitter; tRNA-Arg(CCU), competitive growth, 37 C, 1 M NaCl
# How it was run: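 A combinatorial tRNA-Arg(CCU) variant library was carried on a HIS3 centromeric plasmid in BY4742 lacking the chromosomal gene, from two independent transformations. Pools grew 4 generations in SC-HIS at 30 °C, then ~6.5 generations (~26.5 h) in SC-HIS 1M NaCl at 37 °C, with three outputs per input. Variants were counted by 125 bp paired-end Illumina sequencing. Fitness is ln of each genotype's generations (OD-scaled log2 output/input frequency, inverse-variance weighted across replicates) over the wild-type's.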
row,Variant,yeast fitness (ln)
1,G1A U2G G6U A43C C46U A69G A70G,-0.334
2,G6A C27U A43C A69G A70U,-0.345
3,G1A C46U C66U A69G C71U,-0.763
4,G1A A43C C66A A69G A70G C71U,-0.249
5,G6A C66A A69G A70G C71U,-0.163
6,U2G G6A A43C C71U,-0.195
7,G6A A43C A69G A70G,-0.26
8,U2C C66A A69G A70U C71U,-0.496
9,U2C G6U C27U A43C C46U C66A A69G A70G,-0.051
10,U2G C46U C66A A69G A70G C71U,-0.139
11,U2G G6A C27U A43C,-0.0726
12,G1A U2G G6U C46U C71U,-0.251
13,G1A U2G G6U A43C C46U A70U C71U,-0.226
14,G1A U2C G6U C27U C46U C66A A70G C71U,-0.0279
15,A43C C66U A70U C71U,-0.358
16,G1A U2G G6U C27U A43C C46U C71U,-0.277
17,U2C C27U A43C C46U C71U,-0.0612
18,U2G G6U A43C C66U A69G C71U,-0.408
19,U2C G6U C46U A69G A70U C71U,-0.216
20,C27U A69G A70G,-0.0809
21,G1A U2C G6U C27U C46U A70U,-0.157

row,Variant,yeast fitness (ln)
1,G6A A43C C71U,-0.144
2,U2C G6A C27U C66U A69G A70U,-0.138
3,C27U C66A A69G A70U C71U,-0.356
4,U2C G6A C27U A43C C46U C71U,-0.115
5,U2C G6A C46U C66A A70U C71U,-0.0695
6,G1A G6A C46U A69G A70U,-0.0698
7,G1A G6A C27U C46U A69G A70G C71U,-0.316
8,U2C G6A C27U A43C C66U A70G C71U,-0.101
9,G1A U2G G6A A43C C46U C66U,-0.23
10,A43C A69G,-0.0224
11,G1A G6U C66U A70G,-0.199
12,G1A U2C G6U A43C C46U C66U A70U C71U,-0.235
13,G1A U2C G6U C27U A43C C46U A69G A70U,-0.183
14,G6A A43C C66U C71U,-0.335
15,G1A C27U A43C,-0.163
16,G1A C27U A43C A70G,-0.173
17,G1A U2G G6U C27U A43C C66U A69G A70U,-0.611
18,G1A U2G G6U C27U A43C C46U C66A A70U C71U,-0.626
19,G6U A43C C46U C66A,-0.00135
20,U2G G6A A43C C66A A70U C71U,-0.33
21,G1A G6U A43C C46U C66U A69G A70G C71U,-0.333

row,Variant,yeast fitness (ln)
1,G1A A43C C46U A70G,-0.166
2,G1A U2G G6U C46U C66A C71U,-0.179
3,G1A U2C G6U A43C A70U C71U,-0.195
4,U2C C46U C66A C71U,-0.0793
5,G1A U2C C66U A70U C71U,-0.106
6,G1A A69G A70G,-0.137
7,U2G C27U C46U C66U A69G A70U C71U,-0.376
8,G1A U2C G6U C27U A43C C46U A70G,-0.207
9,U2G G6A C66U A70G,-0.0683
10,U2G G6A C27U A43C C46U,-0.0569
11,G1A U2C G6U A69G A70G C71U,-0.367
12,G1A A43C C66A A70U C71U,-0.321
13,C27U C66A A70G C71U,-0.194
14,G6A C27U A43C C46U C66A A69G A70U,-0.28
15,U2C C46U C66A A69G A70G C71U,-0.128
16,G1A U2C G6U C46U C66U A70G C71U,-0.0224
17,U2C C46U C71U,-0.069
18,C27U C46U C66U A70G C71U,-0.126
19,G1A U2G G6U C27U A43C C46U C66U A69G A70U,-0.451
20,U2G G6A A43C C66A A69G A70U C71U,-0.329
21,G1A G6A A43C C46U C66U A70U,-0.24

row,Variant,yeast fitness (ln)
1,C27U A43C C71U,-0.114
2,U2C G6U C46U A69G A70U,-0.086
3,G6A A43C C66A A69G A70G C71U,-0.261
4,G1A U2C C27U A70G C71U,-0.0348
5,G1A U2G G6A A69G A70G,-0.333
6,G1A U2G C46U A69G A70U C71U,-0.0215
7,U2G G6U C27U C66U,-0.233
8,G1A C46U C66U A69G A70G,-0.134
9,G6U C27U C66U A69G A70U C71U,-0.416
10,G1A A43C C46U C66U A69G A70G,-0.222
11,U2G G6A A43C C46U A70U,-0.261
12,U2G C27U A43C A70U C71U,-0.235
13,U2G G6U C27U C46U C66A A70G,-0.376
14,U2C A43C,-0.0265
15,G1A U2G C46U C66U A70U,-0.0831
16,G1A U2G G6U C46U A70U,-0.246
17,U2C A43C C66U,-0.0874
18,G1A U2G C27U A43C A70G C71U,-0.246
19,G6U A43C C46U C66U A69G A70U,-0.347
20,C27U A43C C66U A69G A70G,-0.255
